Assay results collected from several papers.
Target: Serine/threonine-protein kinase NIM1 (NIM1K, Homo sapiens, UniProt Q8IY84)

O=C(NCCCN1CCOCC1)c1ccc(Nc2ncc(Cl)c(-c3ccc(Cl)s3)n2)cc1
remaining binding (binding; competition with immobilised ligand; 1 µM): 20%

COc1ncc2cc3ccccc3nc2c1C#N
remaining binding (cell-free assay; competition with immobilised ligand; 5 µM): 89%

CS(=O)(=O)c1cc(C2(NC(=O)c3cncc4c3cnn4-c3ccc(F)cc3)CC2)ccn1
remaining binding (cell-free assay; competition with immobilised ligand; 1 µM): 56%

F[C@@H]1CCN(c2nccc(-c3cnn4ncccc34)n2)C1
remaining binding (binding; 1 µM): 100%

CS(=O)(=O)NCC[C@H](NC(=O)c1cncc2c1cnn2-c1ccc(F)cc1)c1ccnc(S(C)(=O)=O)c1
remaining binding (cell-free assay; competition with immobilised ligand; 1 µM): 100%

O=C(NCCCN1CCOCC1)c1ccc(Nc2nccc(-c3cc4ccccc4s3)n2)cc1
remaining binding (binding; competition with immobilised ligand; 1 µM): 86%

CS(=O)(=O)N1CCCC(NC(=O)[C@H](CCC2CCCCC2)NC(=O)c2ccc(CNC(=O)c3cnc4ccccn34)cc2)C1 (stereo partly shown)
remaining binding (cell-free assay; competition with immobilised ligand; 0.1 µM): 64%

COc1cnc(Nc2cccc(S(N)(=O)=O)c2)nc1N1CCN(c2ccccc2)C(=O)C1
remaining binding (binding; competition with immobilised ligand; 1 µM): 87%

CN(CCCC(F)(F)F)c1nccc(-c2cnn3ncccc23)n1
remaining binding (binding; 1 µM): 100%

CCN1CCN(Cc2ccc(C(=O)Nc3ccc(C)c(Oc4ccc5c(c4)CC(=O)N5)c3)cc2C(F)(F)F)CC1
remaining binding (binding; competition with immobilised ligand; 1 µM): 100%

O=C(c1ccc(Nc2ncc(Cl)c(-c3ccc(Cl)s3)n2)cc1)N1CCC(N2CCCC2)CC1
remaining binding (binding; competition with immobilised ligand; 1 µM): 6.3%

C[C@@H]1CCN(c2nccc(-c3cnn4ncccc34)n2)C1
remaining binding (binding; 1 µM): 87%

c1cncc(-c2cccc(Nc3nccc(NC4CCCCC4)n3)c2)c1
remaining binding (binding; competition with immobilised ligand; 10 µM): 88%

CN(c1nccc(-c2cnn3ncccc23)n1)C1CC1
remaining binding (binding; 1 µM): 100%

C[C@@H]1CN(c2cc(-c3nn(C)c4ccc(OC5(C)CC5)cc34)ncn2)C[C@H](C)O1
remaining binding (cell-free assay; competition with immobilised ligand; 1 µM): 74%

CN(C)c1nccc(-c2cnn3ncccc23)n1
remaining binding (binding; 1 µM): 52%

CC(=O)C1=C(C)N(c2cccc(C(F)(F)F)c2)C(=O)N[C@@H]1c1ccc(C#N)nc1
remaining binding (cell-free assay; competition with immobilised ligand; 1 µM): 83.5%

O=C(NCC1CCOCC1)c1n[nH]cc1NC(=O)c1c(F)cccc1F
remaining binding (binding; competition with immobilised ligand; 1 µM): 97%

CN(C)c1ncc(F)c(-c2cnn3ncccc23)n1
remaining binding (binding; 1 µM): 69%

Cc1cc(-n2nc(Cc3cc(F)cc(C(F)(F)F)c3)nc2C)ccc1C(N)=O
remaining binding (cell-free assay; competition with immobilised ligand; 1 µM): 100%

CN(C)c1nccc(-c2cnc3ncccn23)n1
remaining binding (binding; 1 µM): 67%

Nc1ncc2c(n1)-c1c([nH]c3ccc(C#CC4CC4)cc13)CCCC2
remaining binding (binding; competition with immobilised ligand; 1 µM): 61%
